Measured values taken from ChEMBL document CHEMBL1137312, “Design and synthesis of a novel photoaffinity ligand for the dopamine and serotonin transporters based on 2beta-carbomethoxy-3beta-biphenyltropane” (J Med Chem, 2006).
The source made the active and inactive calls. The calls are words filed in the database; no cut-off is given here.

Tests used:
[1] = target: Sodium-dependent dopamine transporter (Rattus norvegicus, UniProt P23977); assay: Displacement of [3H]WIN-35428 from DAT in rat striatal membrane; type: cell membranes, Striatum
Outline: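 Competition binding against [3H]WIN 35 428 in rat striatal membranes. Ligand was used as free base, freshly prepared and kept in the dark. Ki from at least three independent experiments, each in triplicate. Values are mean ± SEM.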

[2] = target: Sodium-dependent serotonin transporter (Rattus norvegicus, UniProt P31652); assay: Displacement of [3H]citaloporam from SERT in rat brain; type: tissue-based
Outline: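 Competition binding against [3H]citalopram in rat brain stem or midbrain membranes. Ligand was used as free base, freshly prepared and kept in the dark. Ki from at least three independent experiments, each in triplicate. Values are mean ± SEM.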

[3] = target: Sodium-dependent dopamine transporter (Homo sapiens) (UniProt Q01959); assay: Photo labeling activity at human DAT expressed in HEK293 cells in the presence of (-)cocaine; type: cell-based; details: tested as the 125I-labelled form
Outline: (§1)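 Cocaine-protection version of the photolabeling. HEK 293 cells expressing hDAT or hSERT were photolabeled with [125I] azido ligand in the presence of 10 µM (-)cocaine. Cells were solubilized and immunoprecipitated with transporter-specific antisera. Read-out was SDS-PAGE and autoradiography.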

[4] = target: Sodium-dependent dopamine transporter (Homo sapiens) (UniProt Q01959); assay: Photo labeling activity at human DAT expressed in HEK293 cells; type: cell-based; details: tested as the 125I-labelled form
Outline: (§2)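 HEK 293 cells expressing hDAT or hSERT were photolabeled with [125I] azido ligand (specific activity about 2000 mCi/µmol, radiochemical purity 99%). Cells were solubilized and lysates immunoprecipitated with DAT- or SERT-specific antisera. Read-out was SDS-PAGE and autoradiography, detecting labeled protein bands of 80 or 66 kDa.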

[5] = target: Sodium-dependent serotonin transporter (Homo sapiens) (UniProt P31645); assay: Photo labeling activity at human SERT expressed in HEK293 cells in the presence of (-)cocaine; type: cell-based; details: tested as the 125I-labelled form; outline: as §1
[6] = target: Sodium-dependent serotonin transporter (Homo sapiens) (UniProt P31645); assay: Photo labeling activity at human SERT expressed in HEK293 cells; type: cell-based; details: tested as the 125I-labelled form; outline: as §2

Sodium-dependent dopamine transporter, sequence (P23977 whole entry): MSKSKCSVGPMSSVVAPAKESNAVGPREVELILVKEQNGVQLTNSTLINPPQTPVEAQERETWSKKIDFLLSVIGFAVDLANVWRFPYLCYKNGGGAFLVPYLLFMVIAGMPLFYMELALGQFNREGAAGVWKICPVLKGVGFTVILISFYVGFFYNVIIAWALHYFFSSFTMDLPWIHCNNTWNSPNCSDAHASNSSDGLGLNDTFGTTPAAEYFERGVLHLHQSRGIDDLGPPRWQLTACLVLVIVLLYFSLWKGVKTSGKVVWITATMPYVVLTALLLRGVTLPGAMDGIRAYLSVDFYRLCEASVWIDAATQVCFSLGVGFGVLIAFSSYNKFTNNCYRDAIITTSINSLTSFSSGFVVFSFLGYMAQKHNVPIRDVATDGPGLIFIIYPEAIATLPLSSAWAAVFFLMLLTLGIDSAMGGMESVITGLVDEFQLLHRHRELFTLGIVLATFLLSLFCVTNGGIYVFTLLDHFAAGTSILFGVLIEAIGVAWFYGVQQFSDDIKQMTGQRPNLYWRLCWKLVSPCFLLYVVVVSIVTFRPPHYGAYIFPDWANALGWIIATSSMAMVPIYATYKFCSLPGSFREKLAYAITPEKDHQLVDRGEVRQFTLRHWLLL
Sodium-dependent serotonin transporter, sequence (P31652 whole entry): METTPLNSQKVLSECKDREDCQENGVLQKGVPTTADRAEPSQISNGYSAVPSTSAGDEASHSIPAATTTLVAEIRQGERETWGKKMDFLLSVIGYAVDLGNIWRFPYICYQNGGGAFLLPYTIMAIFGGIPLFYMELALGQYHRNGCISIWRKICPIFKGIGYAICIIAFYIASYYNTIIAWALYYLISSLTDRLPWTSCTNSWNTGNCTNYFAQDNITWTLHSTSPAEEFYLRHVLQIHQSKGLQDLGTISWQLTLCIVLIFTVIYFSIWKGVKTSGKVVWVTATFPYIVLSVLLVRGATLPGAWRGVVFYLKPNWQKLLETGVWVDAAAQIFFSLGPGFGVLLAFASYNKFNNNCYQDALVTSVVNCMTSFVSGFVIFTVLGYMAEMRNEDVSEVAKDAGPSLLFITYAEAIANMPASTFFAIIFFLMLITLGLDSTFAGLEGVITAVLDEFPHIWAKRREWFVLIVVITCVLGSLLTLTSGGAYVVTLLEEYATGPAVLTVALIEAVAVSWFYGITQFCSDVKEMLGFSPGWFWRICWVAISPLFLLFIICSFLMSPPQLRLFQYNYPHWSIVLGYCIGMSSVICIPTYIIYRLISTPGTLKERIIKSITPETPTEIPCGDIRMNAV
Sodium-dependent dopamine transporter (Homo sapiens), sequence (Q01959 whole entry): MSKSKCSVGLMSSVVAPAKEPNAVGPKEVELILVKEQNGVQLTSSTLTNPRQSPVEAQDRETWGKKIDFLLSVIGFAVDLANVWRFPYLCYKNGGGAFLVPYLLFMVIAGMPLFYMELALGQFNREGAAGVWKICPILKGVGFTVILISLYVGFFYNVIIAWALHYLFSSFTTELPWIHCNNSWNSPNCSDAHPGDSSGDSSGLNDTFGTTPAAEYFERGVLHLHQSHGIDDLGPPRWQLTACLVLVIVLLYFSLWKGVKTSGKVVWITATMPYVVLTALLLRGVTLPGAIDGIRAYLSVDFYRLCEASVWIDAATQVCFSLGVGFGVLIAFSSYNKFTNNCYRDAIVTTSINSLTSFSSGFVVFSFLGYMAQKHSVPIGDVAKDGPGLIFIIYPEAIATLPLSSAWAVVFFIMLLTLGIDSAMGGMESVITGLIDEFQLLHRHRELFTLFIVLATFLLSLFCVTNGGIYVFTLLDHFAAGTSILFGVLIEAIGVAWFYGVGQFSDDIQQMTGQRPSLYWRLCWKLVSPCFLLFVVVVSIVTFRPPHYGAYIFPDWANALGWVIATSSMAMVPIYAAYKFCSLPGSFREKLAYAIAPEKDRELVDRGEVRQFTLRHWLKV
Sodium-dependent serotonin transporter (Homo sapiens), sequence (P31645 whole entry, looked up): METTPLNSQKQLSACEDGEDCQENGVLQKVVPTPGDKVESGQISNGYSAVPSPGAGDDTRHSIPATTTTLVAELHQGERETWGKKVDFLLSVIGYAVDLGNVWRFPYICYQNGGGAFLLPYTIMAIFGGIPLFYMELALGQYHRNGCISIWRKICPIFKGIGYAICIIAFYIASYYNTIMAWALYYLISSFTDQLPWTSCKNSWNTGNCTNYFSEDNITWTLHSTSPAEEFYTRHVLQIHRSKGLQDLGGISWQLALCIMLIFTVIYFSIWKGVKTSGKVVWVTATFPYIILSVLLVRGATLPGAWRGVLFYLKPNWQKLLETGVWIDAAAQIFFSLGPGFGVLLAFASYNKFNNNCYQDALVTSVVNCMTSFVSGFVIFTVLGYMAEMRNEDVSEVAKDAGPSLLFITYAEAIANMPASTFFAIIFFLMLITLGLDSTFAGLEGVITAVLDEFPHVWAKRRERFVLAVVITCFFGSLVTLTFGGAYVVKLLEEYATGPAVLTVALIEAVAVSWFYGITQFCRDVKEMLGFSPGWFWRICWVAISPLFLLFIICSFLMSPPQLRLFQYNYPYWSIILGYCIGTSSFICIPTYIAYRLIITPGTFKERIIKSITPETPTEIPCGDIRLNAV

SMILES | Ki [1] [nM] | Ki [2] [nM] | Activity [3] | Activity [4] | Activity [5] | Activity [6]
COC(=O)[C@@H]1C2CCC(C[C@@H]1c1ccc(-c3ccc([N+](=O)[O-])cc3)cc1)N2C (some centres undefined) | 5.03 | 51 | – | – | – | –
COC(=O)[C@@H]1C2CCC(C[C@@H]1c1ccc(-c3ccc(N)c(I)c3)cc1)N2C (some centres undefined) | 134 | 8.82 | – | – | – | –
COC(=O)[C@@H]1C2CCC(C[C@@H]1c1ccc(-c3ccc(N=[N+]=[N-])c(I)c3)cc1)N2C (some centres undefined) | 15.1 | 109 | inactive | Active | inactive | Active
COC(=O)[C@@H]1C2CCC(C[C@@H]1c1ccc(Br)cc1)N2C (some centres undefined) | 0.42 | 4.1 | – | – | – | –
COC(=O)[C@@H]1C2CCC(C[C@@H]1c1ccc(-c3ccc(N)cc3)cc1)N2C (some centres undefined) | 12.9 | 1070 | – | – | – | –
